Source: PubChem
Only some compounds are listed: those with a hit (about 1.5% of all), similar ones and a draw of the others.
CXCR6 inh – CXCR6 (human) receptor inhibition; CHO-K1 PathHunter CXCR6 beta-arrestin, luminescence; inhibition, % at 20 µM; 360,000 compounds, 0.36% hits; AID 602244; in the data active = inhibition above about 34%, passing the limit was not always enough;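 note: antagonist mode with CXCL16 agonist at 10 nM final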
CCR6 antagonist – CCR6 (human) receptor antagonism; P51684; 340,000 compounds, 0.49% hits; CHO-K1 CCR6 PathHunter beta-arrestin, luminescence, CCL20-stimulated; AID 493098; inhibition, % at 20 µM;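 active = compounds whose inhibition of the agonist-driven luminescence signal at 20 µM reaches about 50%, limit read from the data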;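 note: cells stimulated with CCL20 at 14 nM final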
APJ antagonist – antagonists of human APJ apelin receptor; AID 2521; CHO-K1 APJ beta-arrestin complementation, luminescence; inhibition, % at 20 µM; 330,000 compounds, 0.32% hits;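 active = inhibition above about 40% at 20 µM, limit read from the data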;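 note: cells challenged with 10 nM apelin-13 agonist together with compound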
APJ agonist – agonists of human APJ apelin receptor | CHO-K1 APJ PathHunter beta-arrestin, luminescence; 0% DMSO wells, 100% apelin | activation, % at 20 µM | P35414 | 330,000 compounds, 0.11% hits;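 active = activation more than six SD over the plate average, tested at 20 µM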
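Test system – PathHunter CHO-K1 APJ (AGTRL-1) beta-arrestin reporter cells · Input – 1000 cells/well · Compound – single test compound dose, 20 µM final, 1% DMSO · Times – compound stimulation 90 min at 25 °C, detection 60 min · Technique – beta-gal luminescence · Read-out basis – APJ–arrestin association signal · Control set – negative DMSO alone, positive Apelin-13 at 10 nM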
EBI2 block – antagonists of human EBI2 receptor; EBI2 beta-arrestin recruitment, luminescence, 7a,25-OHC stimulated; inhibition, % at 5 µM; 360,000 compounds, 0.81% hits; in the data active = inhibition above about 38%;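 note: enzyme fragment complementation signal reports receptor beta-arrestin coupling in cells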
Target sequence (P32249 whole entry, looked up, the tested form may be a part): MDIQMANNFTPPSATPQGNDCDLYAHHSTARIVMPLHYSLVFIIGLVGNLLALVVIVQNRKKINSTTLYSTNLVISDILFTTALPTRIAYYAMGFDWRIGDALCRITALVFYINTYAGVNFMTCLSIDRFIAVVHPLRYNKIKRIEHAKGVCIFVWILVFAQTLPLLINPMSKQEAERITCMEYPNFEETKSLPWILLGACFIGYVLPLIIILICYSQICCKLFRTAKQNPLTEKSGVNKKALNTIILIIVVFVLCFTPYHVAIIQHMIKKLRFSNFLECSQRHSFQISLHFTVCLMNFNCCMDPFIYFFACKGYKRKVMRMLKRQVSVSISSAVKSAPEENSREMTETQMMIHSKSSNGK
Each line names hits and unclear results; the compound was inactive in the other large screens.

OC(COc1c(Cl)cc(Cl)cc1Cl)CN1CCCCC1 (stereo not given)	CCR6 antagonist 69
COc1cc(SSc2cc(OC)cc([N+](=O)[O-])c2N)c(N)c([N+](=O)[O-])c1	CCR6 antagonist 54
CCN1/C(=c2/s/c(=C3/C(=O)N(c4ccccc4)N=C3C)n(CC)c2=O)C=Cc2ccccc21	CCR6 antagonist 52.2
O=C(N=Nc1c(O)[nH]c2ccc([N+](=O)[O-])cc12)c1cc(-c2ccccc2Cl)nc2ccccc12	CCR6 antagonist 65
CNC(=O)c1c(NC(=O)c2nc3ccccc3s2)sc2c1CCC2	CXCR6 inh 40 (no result: CCR6 antagonist)
Cc1cccc(C2(c3cccc(C)c3)CC2C(=O)Nc2ccc([N+](=O)[O-])cc2O)c1 (stereo not given)	CCR6 antagonist 58
Cc1cc(Br)cn2c(Cc3cccc(F)c3)c(-c3ccc(Cl)cc3)nc12	none (no result: CCR6 antagonist, APJ antagonist, APJ agonist)
COc1ccccc1NS(=O)(=O)c1cc([N+](=O)[O-])ccc1N/N=C/c1sc(N2CCOCC2)nc1-c1ccccc1	CXCR6 inh 44, CCR6 antagonist 63 (no result: APJ antagonist, APJ agonist)
COc1ccc(N/N=C(/N=Nc2nc(C)cc(=O)[nH]2)c2ccccc2)cc1	CXCR6 inh 33
COc1cc(C(C#N)N2N=C(c3ccccc3)CC2c2ccccc2)ccc1O (stereo not given)	none
Cn1c(N)c(C(=O)c2cc(-c3ccccn3)nc3ccccc23)c(=O)[nH]c1=O	APJ antagonist 56
COC(=O)[C@@]12C[C@@H](CC(=O)NCCc3ccccc3OC)C(=O)N(CCc3ccc(OC)c(OC)c3)C1=CCC(C)(C)C2	none (no result: CXCR6 inh, CCR6 antagonist, APJ antagonist, APJ agonist)
CS(=O)(=O)N(CC(=O)N1CCN(c2ccccc2)CC1)c1cc(C(F)(F)F)ccc1Cl	EBI2 block 46
C[C@@H]1CN([C@H](C)CO)C(=O)c2cc(Br)cnc2O[C@@H]1CN(C)C(=O)C1CCOCC1	none (no result: CCR6 antagonist, APJ antagonist, APJ agonist)
CCC(=O)c1ccc(OCC(=O)Nc2nc(-c3cccnc3)cs2)cc1	none
O=C1C=CC(=O)N1c1ccc(O)cc1	CCR6 antagonist 81
COc1cc(/C=N/Nc2ccc([N+](=O)[O-])cc2S(=O)(=O)N2CCOCC2)cc(OC)c1OC	none
O=C(C[n+]1cn(C(F)F)c2ccccc21)c1ccc(OC(F)F)cc1	APJ agonist 18
COc1cccc(-c2ccc3c(c2)O[C@H](CN(C)C(=O)c2ccccc2F)[C@H](C)CN([C@H](C)CO)S3(=O)=O)c1	none (no result: CCR6 antagonist, APJ antagonist, APJ agonist)
CC(=O)OCCNc1cc(SCc2ccco2)c2nonc2c1[N+](=O)[O-]	CXCR6 inh 49.7, CCR6 antagonist 75.3 (no result: APJ antagonist, APJ agonist)
Cc1nc(Nc2ccc(Cl)c(Cl)c2)sc1C(/C=C/c1ccc2c(c1)OCO2)=NNc1ccc([N+](=O)[O-])cc1[N+](=O)[O-]	none (no result: APJ antagonist, APJ agonist)
CCS(=O)(=O)c1ncc(Cl)c(C(=O)Nc2ccccc2OC)n1	EBI2 block 79.4
C=CCn1c2ccccc2c2nnc(SCC(=O)Nc3cc(C)on3)nc21	CCR6 antagonist 55
CCN1CCN(C(=O)NC2CC(=O)N(c3ccc(OC)cc3)C2)CC1 (stereo not given)	none
CCN(CC)S(=O)(=O)c1ccc(N=Nc2cc(C)cc(Br)c2O)cc1	CXCR6 inh 42, CCR6 antagonist 58
O=C(Nc1cccc(C(F)(F)F)c1)Nc1nnc([C@@H]2C[C@H](O)[C@@H](CO)O2)s1	none (no result: CCR6 antagonist, APJ antagonist, APJ agonist)
CN(C)c1ccc(/C=C/C=C2/SC(=S)N(c3ccccc3)C2=O)cc1	CXCR6 inh 52.5
CCCCNC(=O)C1(C)CCN1C(=O)c1cccc(OC(F)(F)F)c1 (stereo not given)	none (no result: CCR6 antagonist, APJ antagonist, APJ agonist)
CCCCNC(=O)c1nc(C2CCN(S(=O)(=O)c3c(OC)cccc3OC)CC2)oc1-c1ccccc1	none (no result: CXCR6 inh, CCR6 antagonist, APJ antagonist, APJ agonist)
CCCCCCCCN1C(=O)[C@H](CC(=O)NCCCOC)C[C@@]2(C(=O)OC)CCCCC=C12	none (no result: CCR6 antagonist, APJ antagonist, APJ agonist)
CN1CCN(NC(=O)/C=C/c2ccc(C(C)(C)C)cc2)CC1	none
NC(=O)N=Nc1c(O)[nH]c2ccc([N+](=O)[O-])cc12	none
CC(C)(C)c1cc(C(=O)NCC(=O)OCC(=O)c2cccc([N+](=O)[O-])c2)cc(C(C)(C)C)c1	CCR6 antagonist 57
CN(C)S(=O)(=O)c1ccc(C(=O)Nc2nc(-c3cccs3)cs2)cc1	EBI2 block 77
O=C(CC[C@H]1O[C@@H](n2cnc3c(NC(=O)c4ccccc4)ncnc32)[C@H](O)[C@@H]1O)N[C@@H](CO)c1ccccc1	none (no result: CCR6 antagonist, APJ antagonist, APJ agonist)
Nc1ccc2c(c1)C(=O)C(=O)c1ccccc1-2	CCR6 antagonist 71
O=C1NC[C@H](Cc2ccc(O)cc2)N(C[C@@H]2CCCN2C[C@H](Cc2ccccc2)N2C[C@H](Cc3ccc(O)cc3)N(CC3CCCCCC3)C(=O)C2=O)C1=O	none (no result: CCR6 antagonist, APJ antagonist, APJ agonist)
